system: not listed separately; test: Lipophilicity, log P of the compound; assay type: physicochemical; conditions: octanol/water

Row | logP | Compound
1 | 2.6 | CN(C)c1ccc(C#Cc2cnc(OCCOCCOCCF)c([125I])c2)cc1
2 | 2.8 | CN(C)c1ccc(C#Cc2cnc(OCCO)c([125I])c2)cc1

biological target: Amyloid-beta precursor protein (Homo sapiens, UniProt P05067); test: Displacement of [125I]IMPY from beta amyloid plaque in human brain homogenates; assay type: tissue-based; conditions: not given
Outline: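 Competition binding with [125I]IMPY as radioligand on homogenates from postmortem Alzheimer's disease brain tissue. Non-radioactive ligands compete for plaque binding, and Ki is derived from the competition. Each value was determined three times with duplicate samples in each measurement, reported as mean ± SEM.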

Amyloid-beta precursor protein, sequence (P05067 whole entry): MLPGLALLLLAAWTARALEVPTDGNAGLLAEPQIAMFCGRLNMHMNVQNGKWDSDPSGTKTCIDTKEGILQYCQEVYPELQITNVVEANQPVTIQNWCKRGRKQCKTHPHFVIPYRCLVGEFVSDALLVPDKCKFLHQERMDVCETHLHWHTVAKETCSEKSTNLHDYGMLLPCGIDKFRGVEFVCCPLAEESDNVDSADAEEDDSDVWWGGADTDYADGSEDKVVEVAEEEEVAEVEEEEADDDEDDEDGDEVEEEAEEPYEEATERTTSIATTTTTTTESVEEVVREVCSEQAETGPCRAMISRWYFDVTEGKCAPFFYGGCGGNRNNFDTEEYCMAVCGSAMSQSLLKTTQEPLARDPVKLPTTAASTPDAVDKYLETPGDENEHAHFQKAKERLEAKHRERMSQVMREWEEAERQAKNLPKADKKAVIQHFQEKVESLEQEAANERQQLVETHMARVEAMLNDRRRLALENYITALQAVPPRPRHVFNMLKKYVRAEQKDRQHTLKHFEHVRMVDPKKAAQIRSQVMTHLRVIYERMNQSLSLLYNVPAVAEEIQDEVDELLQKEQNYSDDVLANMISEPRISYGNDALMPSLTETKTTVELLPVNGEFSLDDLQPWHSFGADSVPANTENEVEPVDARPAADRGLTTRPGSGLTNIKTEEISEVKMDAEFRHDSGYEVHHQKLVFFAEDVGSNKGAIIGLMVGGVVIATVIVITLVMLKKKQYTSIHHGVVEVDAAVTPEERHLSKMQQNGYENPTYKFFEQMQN

Row | Compound | Ki [nM]
3 | CN(C)c1ccc(C#Cc2cnc(OCCOCCOCCF)c(I)c2)cc1 | 16.8
4 | OCCOc1ncc(C#Cc2ccc(O)cc2)cc1I | 6.2
5 | CN(C)c1ccc(C#Cc2cnc(OCCOCCOCCF)c(Br)c2)cc1 | 11.2

Further lines, results first:

Row | Ki [nM] | Compound
6 | 9.2 | CN(C)c1ccc(C#Cc2cnc(OCCO)c(I)c2)cc1
7 | 6.7 | CN(C)c1ccc(C#Cc2cnc(OCCO)c(Br)c2)cc1
8 | 13.1 | CNc1ccc(C#Cc2cnc(OCCOCCOCCF)c(Br)c2)cc1
9 | 1.6 | CNc1ccc(C#Cc2cnc(OCCO)c(Br)c2)cc1
10 | 12.5 | CNc1ccc(C#Cc2cnc(OCCO)c(I)c2)cc1

— ChEMBL document CHEMBL1148884, “Radioiodinated aza-diphenylacetylenes as potential SPECT imaging agents for beta-amyloid plaque detection” (Bioorg Med Chem Lett, 2007)
